The values below come from ChEMBL document CHEMBL1123501, “Inactivation of leukocyte elastase by aryl azolides and sulfonate salts. Structure-activity relationship studies” (J Med Chem, 1986).

The source made the active and inactive calls. The rule behind the calls is not given here.

The first assay addresses T1, Neutrophil elastase (Homo sapiens) (UniProt P08246).
T1 sequence (whole entry): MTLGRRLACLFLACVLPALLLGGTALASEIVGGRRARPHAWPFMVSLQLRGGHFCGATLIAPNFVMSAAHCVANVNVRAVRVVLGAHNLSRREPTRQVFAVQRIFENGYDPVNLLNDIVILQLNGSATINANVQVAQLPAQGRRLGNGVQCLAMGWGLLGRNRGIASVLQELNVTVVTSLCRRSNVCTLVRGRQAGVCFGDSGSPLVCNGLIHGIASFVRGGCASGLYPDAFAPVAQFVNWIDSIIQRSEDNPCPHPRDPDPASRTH
Briefly: Compound was evaluated for the inhibitory activity against human Leukocyte elastase; Inactive. Summed up:
(§1)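 Human leukocyte elastase (enzyme stock 3.4 × 10⁻⁵ M in pH 5.5 acetate) incubated at 25 °C with inhibitor (DMSO stock 3.4 × 10⁻⁴ M) in Tris buffer pH 7.2. The inhibitor:enzyme ratio was 10–50. Aliquots taken over time were added to MeOSuc-Ala-Ala-Pro-Val-pNA (stock 3.15 × 10⁻² M). Residual activity was read at 410 nm for 2 min after 30 s, against a DMSO control.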
Take `O=C(Nc1ccccc1C(F)(F)F)n1ccnc1`: the “K obs / 1” value was “inactive”.

Consider `O=C(Nc1cccc(C(F)(F)F)c1)n1ccnc1`, for which the “K obs / 1” value is “inactive”.

With `O=C(NCc1cccc(F)c1)n1ccnc1`, the “K obs / 1” value is “inactive”.

Regarding `O=C(NCc1ccc(C(F)(F)F)cc1)n1ccnc1`, the “K obs / 1” value is “inactive”.

As for `O=C(NCc1cccc(C(F)(F)F)c1)n1ccnc1`, the “K obs / 1” value was “inactive”.

On to `O=C(Nc1cccc(F)c1)n1ccnc1`, for which the “K obs / 1” value was “inactive”.

The next assay has as its target T1, Neutrophil elastase (Homo sapiens). Kind of assay: Inhibitory activity against human Leukocyte elastase. Summed up:
as §1
For the molecule `O=C(Nc1cn(-c2ccccc2)cn1)ON1C(=O)CCC1=O`, the K obs / 1 stood at 927 M⁻¹ s⁻¹.

Molecule `O=C(NCCc1ccccc1)S(=O)(=O)O` had a K obs / 1 of 4 M⁻¹ s⁻¹.

With `COC(=O)C(Cc1ccccc1)NC(=O)S(=O)(=O)O` (racemic), the K obs / 1 was determined as 550 M⁻¹ s⁻¹.

For the molecule `O=C(NCCc1cccc(F)c1)S(=O)(=O)O`, the K obs / 1 was found to be 18 M⁻¹ s⁻¹.

In the case of `COC(=O)C(Cc1cccc(F)c1)NC(=O)n1ccnc1` (centres undefined), the K obs / 1 worked out at 318 M⁻¹ s⁻¹.

Molecule `COC(=O)C(Cc1ccccc1)NC(=O)n1ccccc1=O` (centres undefined) came in with a K obs / 1 of 2330 M⁻¹ s⁻¹.

As to `O=C(Nc1cn(-c2cccc(C(F)(F)F)c2)cn1)n1ccccc1=O`, the K obs / 1 stood at 11700 M⁻¹ s⁻¹.

The molecule `O=C(Nc1cn(-c2cccc(F)c2)cn1)n1ccccc1=O` returned a K obs / 1 of 317 M⁻¹ s⁻¹.

`O=C(Nc1cn(-c2cccc(C(F)(F)F)c2)cn1)ON1C(=O)CCC1=O` gave a K obs / 1 of 13500 M⁻¹ s⁻¹.

Regarding `COC(=O)C(Cc1ccccc1)NC(=O)ON1C(=O)CCC1=O` (centres undefined), the K obs / 1 came to 6640 M⁻¹ s⁻¹.

`COC(=O)C(Cc1cccc(F)c1)NC(=O)S(=O)(=O)O` (racemic) came in with a K obs / 1 of 57 M⁻¹ s⁻¹.

As to `O=C(Nc1cn(-c2ccccc2)cn1)n1ccccc1=O`, the K obs / 1 is 500 M⁻¹ s⁻¹.

Take `O=C(NCCc1cccc(F)c1)n1ccnc1`: the K obs / 1 was 38 M⁻¹ s⁻¹.

`O=C(NCCc1cccc(C(F)(F)F)c1)n1ccnc1` came in with a K obs / 1 of 483 M⁻¹ s⁻¹.

`COC(=O)C(Cc1cccc(C(F)(F)F)c1)NC(=O)n1ccnc1` (centres undefined) registered a K obs / 1 of 1100 M⁻¹ s⁻¹.

In turn, `O=C(Nc1cn(-c2cccc(F)c2)cn1)ON1C(=O)CCC1=O` displayed a K obs / 1 of 823 M⁻¹ s⁻¹.

Regarding `O=C(NCCc1ccccc1)n1ccnc1`, the K obs / 1 came out at 35 M⁻¹ s⁻¹.

`COC(=O)C(Cc1cccc(C(F)(F)F)c1)NC(=O)S(=O)(=O)O` (racemic) gave a K obs / 1 of 13 M⁻¹ s⁻¹.

With `COC(=O)C(Cc1ccccc1)NC(=O)n1ccnc1` (centres undefined), the K obs / 1 stood at 2070 M⁻¹ s⁻¹.

The target is the same in the next assay. Briefly: Inhibitory activity against human Leukocyte elastase; inactive (at 243-fold excess of inhibitor over enzyme).
`O=C(Nc1cccc(Cl)c1)S(=O)(=O)O`: the “K obs / 1” value is “inactive”.

For the molecule `O=C(Nc1ccccc1)S(=O)(=O)O`, the “K obs / 1” value was “inactive”.

`O=C(Nc1ccccc1C(F)(F)F)S(=O)(=O)O`: the “K obs / 1” value was “inactive”.

For the molecule `O=C(Nc1ccc(Cl)cc1)S(=O)(=O)O`, the “K obs / 1” value was “inactive”.

In the case of `O=C(Nc1cccc(F)c1)S(=O)(=O)O`, the “K obs / 1” value is “inactive”.

For `O=C(Nc1ccc(C(F)(F)F)cc1)S(=O)(=O)O`, the “K obs / 1” value is “inactive”.

Take `O=C(NCc1cccc(C(F)(F)F)c1)S(=O)(=O)O`: the “K obs / 1” value is “inactive”.

For the molecule `O=C(Nc1cccc(C(F)(F)F)c1)S(=O)(=O)O`, the “K obs / 1” value was “inactive”.

For the molecule `O=C(NCc1cccc(F)c1)S(=O)(=O)O`, the “K obs / 1” value is “inactive”.
